Assay results taken from ChEMBL document CHEMBL5252546, “Salutaxel, a Conjugate of Docetaxel and a Muramyl Dipeptide (MDP) Analogue, Acts as Multifunctional Prodrug That Inhibits Tumor Growth and Metastasis” (J Med Chem, 2018).
Each block holds one molecule with its values, some of them ahead of it. Activity calls are given as the source filed them. No cut-off for these calls is given here.

Legend:
[1] = Tmax in mouse plasma implanted with mouse 4T1 cells at 5.7 mg/kg,iv measured upto 72 hrs; type: ADME, organism-based
[2] = system: 4T1; assay: Antitumor activity against mouse 4T1 cells xenografted with BALB/c mouse assessed as inhibition of tumor growth at 5.7 mg/kg,iv in presence of compound 5b administrated once per week for 4 weeks; type: functional; settings: 4T1, 672 h
Method in brief: (§1)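 4T1 cells injected into mammary fat pads of BALB/c mice. Dosing iv once per week for 4 weeks, saline vehicle; single-agent arms were given alone or with the peptide component (5b or 6). Endpoints were body weight, tumour volume, tumour weight, lung metastatic nodule count and lung metastasis score. Mean ± SEM, n = 10; ANOVA and Student's t test.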

[3] = system: 4T1; assay: Antitumor activity against mouse 4T1 cells xenografted with BALB/c mouse assessed as decrease in tumor volume at 5.7 mg/kg,iv administrated once per week for 4 weeks; type: functional, organism-based; method in brief: as §1
[4] = system: 4T1; assay: Antitumor activity against mouse 4T1 cells xenografted with BALB/c mouse assessed as reduction lung metastatic nodules at 5.7 mg/kg,iv in presence of compound 5b administrated once per week for 4 weeks; type: functional, organism-based; method in brief: as §1
[5] = system: 4T1; assay: Antitumor activity against mouse 4T1 cells implanted in BALB/c mouse assessed as decrease in serum MMP9 level at 5.7 mg/kg,iv administrated once per week for 4 weeks by ELISA; type: functional, organism-based
[6] = system: 4T1; assay: Antitumor activity against mouse 4T1 cells implanted in BALB/c mouse assessed as decrease in lung injury at 5.7 mg/kg,iv administrated once per week for 4 weeks in presence of MDA-205 by H and E staining based assay; type: functional, organism-based
Method in brief: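 BALB/c mice bearing orthotopic mammary fat pad 4T1 tumors, dosed iv weekly for 4 weeks with saline vehicle as control. Lung sections stained with hematoxylin and eosin and examined by light microscopy at 40× for metastasis, inflammatory infiltration and alveolar wall thickening.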

[7] = Prodrug conversion in mouse plasma implanted with mouse 4T1 cells assessed as AUC (0-t) of docetaxel at 4 mg/kg,iv measured upto 72 hrs; type: ADME, organism-based; design: time < 72 hrs, dose 4 mg/kg, route iv; settings: in vivo
[8] = Drug distribution in rat liver at 4 mg/kg,iv measured by 0.25 hrs; type: ADME, organism-based; settings: in vivo
Method in brief: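 Rats received 4 mg/kg iv. Parent drug and released docetaxel were assayed in tissues and plasma from the first sampling at 0.25 h to 24 h. The lower limit of quantitation was 200 ng/g.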

[9] = Clearance in Beagle dog at 4 mg/kg,iv measured upto 24 hrs; type: ADME, organism-based, Canis lupus familiaris; settings: in vivo
Method in brief: (§2)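 Beagle dogs were given a single iv infusion at 1, 2 or 4 mg/kg. Plasma parent drug and released docetaxel were followed over time. Cmax, Tmax, AUC, MRT, t1/2, CL and Vss were reported by sex and for all dogs combined.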

[10] = Clearance in Beagle dog at 2 mg/kg,iv measured upto 24 hrs; type: ADME, organism-based, Canis lupus familiaris; settings: in vivo; method in brief: as §2
[11] = Clearance in female Beagle dog at 2 mg/kg,iv measured upto 24 hrs; type: ADME, organism-based, Canis lupus familiaris; settings: in vivo; method in brief: as §2
[12] = Half life in male rat at 8 mg/kg,iv measured upto 24 hrs; type: ADME, organism-based; settings: in vivo
[13] = MRT (0 to infinity) in male Beagle dog at 4 mg/kg,iv measured upto 24 hrs; type: ADME, organism-based, Canis lupus familiaris; settings: in vivo
[14] = MRT (0 to infinity) in Beagle dog at 2 mg/kg,iv measured upto 24 hrs; type: ADME, organism-based, Canis lupus familiaris; settings: in vivo
[15] = MRT (0 to infinity) in male Beagle dog at 2 mg/kg,iv measured upto 24 hrs; type: ADME, organism-based, Canis lupus familiaris; settings: in vivo
[16] = MRT (0 to infinity) in female Beagle dog at 2 mg/kg,iv measured upto 24 hrs; type: ADME, organism-based, Canis lupus familiaris; settings: in vivo
[17] = MRT (0 to infinity) in male rat at 8 mg/kg,iv measured upto 24 hrs; type: ADME, organism-based; settings: in vivo
[18] = MRT (0 to infinity) in female rat at 4 mg/kg,iv measured upto 24 hrs; type: ADME, organism-based; settings: in vivo
[19] = AUC (0-infinity) in Beagle dog at 4 mg/kg,iv measured upto 24 hrs; type: ADME, organism-based, Canis lupus familiaris; design: time < 24 hrs, dose 4 mg/kg, route iv; settings: in vivo
Method in brief: (§3)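 Single iv dose: rats 2, 4 or 8 mg/kg by intravenous injection; Beagle dogs 1, 2 or 4 mg/kg by intravenous infusion. Plasma concentration–time data were analysed by sex and pooled. Reported parameters: Cmax, Tmax, AUC0−t, AUC0−∞, MRT0−∞, t1/2, CL, Vss, given as mean ± SD.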

[20] = AUC (0-t) in female Beagle dog at 4 mg/kg,iv measured upto 24 hrs; type: ADME, organism-based, Canis lupus familiaris; design: dose 4 mg/kg, time < 24 hrs, route iv; settings: in vivo; method in brief: as §3
[21] = Tmax in male rat at 4 mg/kg,iv measured upto 24 hrs; type: ADME, organism-based; settings: in vivo
[22] = Cmax in male Beagle dog at 2 mg/kg,iv measured upto 24 hrs; type: ADME, organism-based, Canis lupus familiaris; design: dose 2 mg/kg, time < 24 hrs, route iv; settings: in vivo; method in brief: as §2
[23] = system: 4T1; assay: Synergistic antitumor activity against mouse 4T1 cells xenografted with BALB/c mouse assessed as decrease in lung metastasis at 10 mg/kg,iv administrated in combination with doxorubicin once per week for 4 weeks; type: functional, organism-based
[24] = system: 4T1; assay: Antitumor activity against mouse 4T1 cells xenografted with BALB/c mouse assessed as decrease in tumor volume at 10 mg/kg,iv administrated once per week for 4 weeks; type: functional, organism-based
Method in brief: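 4T1 cells injected into the mammary fat pad of BALB/c mice; iv saline vehicle or 5, 10 or 20 mg/kg once weekly for 4 weeks; body weight, tumour volume, tumour weight, lung metastatic nodule count and metastasis score recorded; n = 10, mean ± SEM, ANOVA and Student's t test.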

[25] = Toxicity in Beagle dog assessed as decrease in blood pressure at 1 to 4 mg/kg,iv measured after 1 to 4 hrs; type: organism-based, Canis lupus familiaris; settings: in vivo, dose lower 1 mg/kg, time lower 1 hrs, dose upper 4 mg/kg, time upper 4 hrs
[26] = target: Cytochrome P450 2C9 (Homo sapiens, UniProt P11712); assay: Inhibition of CYP2C9 in human liver microsomes using probe substrate at 0.1 to 100 uM in presence of NADPH; type: ADME, Microsome; settings: dose 0.1-100 µM
Sequence of Cytochrome P450 2C9 (P11712 whole entry): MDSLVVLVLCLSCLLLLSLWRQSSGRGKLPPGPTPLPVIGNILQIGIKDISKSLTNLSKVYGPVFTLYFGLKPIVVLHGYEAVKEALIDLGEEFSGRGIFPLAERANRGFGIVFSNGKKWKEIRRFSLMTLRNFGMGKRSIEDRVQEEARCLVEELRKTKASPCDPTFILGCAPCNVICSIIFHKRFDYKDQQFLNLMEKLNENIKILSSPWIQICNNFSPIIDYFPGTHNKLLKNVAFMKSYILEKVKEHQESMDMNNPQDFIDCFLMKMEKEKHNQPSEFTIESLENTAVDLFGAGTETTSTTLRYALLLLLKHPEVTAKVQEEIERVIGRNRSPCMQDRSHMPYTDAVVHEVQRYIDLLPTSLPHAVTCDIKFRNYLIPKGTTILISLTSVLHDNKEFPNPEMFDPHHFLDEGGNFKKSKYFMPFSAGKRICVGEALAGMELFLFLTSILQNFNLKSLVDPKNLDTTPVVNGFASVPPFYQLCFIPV

[27] = target: Cytochrome P450 1A2 (Homo sapiens, UniProt P05177); assay: Inhibition of CYP1A2 in human liver microsomes using probe substrate at 0.1 to 100 uM in presence of NADPH; type: ADME, Microsome; settings: dose 0.1-100 µM
Sequence of Cytochrome P450 1A2 (P05177 whole entry): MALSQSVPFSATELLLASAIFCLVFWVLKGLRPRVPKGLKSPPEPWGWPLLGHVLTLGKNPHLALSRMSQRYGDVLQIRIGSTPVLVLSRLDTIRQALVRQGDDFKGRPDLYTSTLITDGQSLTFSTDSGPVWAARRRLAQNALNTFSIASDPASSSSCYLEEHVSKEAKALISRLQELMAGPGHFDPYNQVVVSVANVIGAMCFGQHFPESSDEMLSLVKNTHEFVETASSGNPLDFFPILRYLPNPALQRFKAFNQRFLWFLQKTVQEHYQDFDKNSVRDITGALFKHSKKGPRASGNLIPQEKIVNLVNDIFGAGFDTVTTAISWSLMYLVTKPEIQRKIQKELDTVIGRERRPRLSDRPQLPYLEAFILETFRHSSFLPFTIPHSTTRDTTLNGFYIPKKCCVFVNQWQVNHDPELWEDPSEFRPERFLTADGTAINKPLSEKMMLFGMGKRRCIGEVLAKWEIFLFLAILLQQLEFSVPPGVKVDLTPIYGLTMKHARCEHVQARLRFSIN

[28] = Stability in monkey plasma assessed as compound remaining at 40 uM incubated for 6 hrs; type: ADME, cell-free, Macaca mulatta; settings: rhesus monkey
[29] = Toxicity in Beagle dog assessed as effect on gastrointestinal tract at 3 to 18 mg/kg,iv measured upto 24 hrs; type: organism-based, Canis lupus familiaris; settings: in vivo, dose 3-18 mg/kg
[30] = system: 4T1; assay: Antitumor activity against mouse 4T1 cells implanted in BALB/c mouse assessed as increase in tumor NOD1 expression level at 5 to 20 mg/kg,iv administrated once per week for 4 weeks by western blot assay; type: functional, organism-based; settings: dose 5-20 mg/kg
Method in brief: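 4T1 fat-pad model in BALB/c mice, iv once weekly for 4 weeks; MMP9, MMP2 and NOD1 in spleen, lung and tumour by western blot, β-actin loading control; bands averaged over five mice per group, representative of two independent experiments.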

Tmax [1]: 1.8 min
Structure (SMILES): CC(=O)O[C@@]12CO[C@@H]1C[C@H](O)[C@@]1(C)C(=O)[C@H](O)C3=C(C)[C@@H](OC(=O)[C@H](O)[C@@H](NC(=O)OC(C)(C)C)c4ccccc4)C[C@@](O)([C@@H](OC(=O)c4ccccc4)[C@H]21)C3(C)C [DOCETAXEL ANHYDROUS]
inhibition in vivo at 5.7 mg/kg [2]: 14.4%
Activity [3]: Active
Activity [4]: inactive
Activity [5]: Active
Activity [6]: Active

Structure (SMILES): CC(=O)O[C@@]12CO[C@@H]1C[C@H](O)[C@@]1(C)C(=O)[C@H](O)C3=C(C)[C@@H](OC(=O)[C@H](OC(=O)CCC(=O)NCCCC[C@H](NC(=O)CC[C@@H](NC(=O)[C@H](C)NC(=O)/C=C/c4ccc(F)cc4Cl)C(N)=O)C(=O)O)[C@@H](NC(=O)OC(C)(C)C)c4ccccc4)C[C@@](O)([C@@H](OC(=O)c4ccccc4)[C@H]21)C3(C)C
AUCt [7]: 8.43 µM·h
Drug uptake [8]: Active
clearance [9]: 4.28 mL/min/kg
clearance [10]: 6.08 mL/min/kg
clearance [11]: 5.04 mL/min/kg
half-life [12]: 21.4 min
MRT inf [13]: 16.5 min
MRT inf [14]: 14.2 min
MRT inf [15]: 13.1 min
MRT inf [16]: 15.2 min
MRT inf [17]: 37.9 min
MRT inf [18]: 15.7 min
AUC(0-inf) [19]: 17300 ng·h/mL
AUC(0-t) at 24 h [20]: 20300 ng·h/mL
Tmax [21]: 4.98 min
Cmax [22]: 10800 ng/mL
Activity [23]: Active
Activity [24]: Active
Activity [25]: Non-Toxic
inhibition (INH) [26]: Not Active
inhibition (INH) [27]: Not Active
Stability [28]: Stable
Activity [29]: Toxic
Activity [30]: inactive
